CAL PDZ FP-1 – human CAL PDZ-peptide interaction inhibition; purified CAL PDZ, TMR-peptide fluorescence polarization, 1 h; inhibition, % at 20 µM; hit rate 0.02% among 330,000;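 active = highest replicate inhibition of at least 40%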;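 note: plate controls were DMSO neutral control wells for no effect and unlabeled competitor peptide control wells for full effect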
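Control set: unlabelled peptide and DMSO controls / Material: purified CerCALP PDZ construct / Timing: 1 h incubation at room temperature before polarization reading / Doses: 20 µM, one dose / Detection: fluorescence polarization (mP)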
N-glyco inh – N-linked glycosylation inhibition | D54 ERlucT glycosylation luciferase reporter, 24 h; percent of 100 nM tunicamycin response | reporter increase, % at 12.5 µM | hit rate 0.23% among 360,000 | AID 588692;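 active = mean luciferase reporter signal, scaled so untreated is 0 and the glycosylation-blocking control 100, at or above a set limit in every replicate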;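 note: luciferase carries N-glycosylation sites so blocking glycosylation raises the light; 0% = median of neutral control wells and 100% = median of 100 nM tunicamycin wells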
PvdQ acylase – P. aeruginosa PvdQ acylase inhibition. hit rate 0.063% among 340,000. inhibition, % at 10 µM. purified PvdQ acylase, fluorescence plate reader; in the data active = inhibition above about 30%, passing the limit was not always enough;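 note: 0% = vehicle neutral wells and 100% = reference inhibitor wells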
Vif inh – blocks HIV Vif function | HEK293T cells, Vif self-association by quenched fluorescence, imaging, 24 h | inhibition, % at 7.49 µM | hit rate 0.35% among 340,000 | AID 602346; in the data active = inhibition above about 50%, passing the limit was not always enough
CAL PDZ FP-2 – inhibitors of human CAL PDZ peptide binding | hit rate 0.92% among 300,000 | purified CAL PDZ, TMR-peptide fluorescence polarization, 1 h | inhibition, % at 24.9 µM | AID 602252 | Q9HD26;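 active = mean inhibition of at least 30% with at least half of replicates also reaching 30%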;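 note: 0% = DMSO neutral control and 100% = excess unlabeled competitor peptide PRC23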
CDK5 p35 inh – CDK5/p35 (human) kinase inhibition; AID 488839; Recombinant CDK5/p35, ADP-Glo luminescence, 60 min; hit rate 0.01% among 330,000; inhibition, % at 10 µM;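 active = highest replicate inhibition of at least 50% and at least 75% of replicates reaching 50%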;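 note: plate controls were DMSO neutral control for no effect and GW8510 at 10 µM for full effect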
Target sequence (Q00535 whole entry, looked up): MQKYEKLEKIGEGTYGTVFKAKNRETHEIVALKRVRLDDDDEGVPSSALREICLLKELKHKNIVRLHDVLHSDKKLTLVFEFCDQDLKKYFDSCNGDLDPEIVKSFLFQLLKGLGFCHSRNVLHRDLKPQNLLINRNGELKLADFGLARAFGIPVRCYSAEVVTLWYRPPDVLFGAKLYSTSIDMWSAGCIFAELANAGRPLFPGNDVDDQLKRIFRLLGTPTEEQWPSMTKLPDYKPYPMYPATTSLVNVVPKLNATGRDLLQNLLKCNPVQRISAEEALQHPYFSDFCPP
Target sequence (Q15078 whole entry, looked up): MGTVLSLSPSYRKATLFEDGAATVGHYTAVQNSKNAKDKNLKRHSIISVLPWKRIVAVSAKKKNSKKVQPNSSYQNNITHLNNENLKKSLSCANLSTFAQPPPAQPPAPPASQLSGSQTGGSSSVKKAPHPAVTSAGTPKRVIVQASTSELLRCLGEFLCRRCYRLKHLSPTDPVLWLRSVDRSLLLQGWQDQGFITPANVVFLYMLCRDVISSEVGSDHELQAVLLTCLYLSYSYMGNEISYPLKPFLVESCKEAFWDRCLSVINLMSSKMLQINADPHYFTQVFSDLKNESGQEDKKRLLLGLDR
An asterisk follows results filed as active; ? = inconclusive; · = no result shown. An excerpt weighted towards active compounds, which were near 1.4% of everything screened.

SMILES	CAL PDZ FP-1	N-glyco inh	PvdQ acylase	Vif inh	CAL PDZ FP-2	CDK5 p35 inh
COc1ccc(-c2nn(-c3ccccc3)cc2/C=C/C(=O)N2CCOCC2)cc1OC	-1	0	-9	2	53*	-1
CC1=C(C(=O)OCc2ccccc2)C(c2ccc3c(c2)OCO3)NC(=O)N1CCCC(=O)O (stereo unspecified)	-1	-1	2	-4	1	0
COc1ccc(C(=O)c2cc([N+](=O)[O-])ccc2N2CCOCC2)cc1	-1	16	0	?	-2	-3
CCCNC(=O)c1cc(-c2ccco2)on1	1	81*	-3	-5	·	0
COc1ccc(-c2cnc(C(O)c3ccc(C(C)(C)C)cc3)[nH]2)cc1 (stereo unspecified)	·	0	·	13	·	·
N/C(=N\O)c1ccccc1-n1cccc1	0	2	-14	12	3	-6
CCOCCCNC(=O)c1ccc(OC)cc1	-1	1	-14	38	-2	1
Cc1ccc(S(=O)(=O)N2CCCCC2)cc1NC(=O)C1CC1	-1	-3	8	15	-4	4
Cc1cccc(C(=O)Nc2ccn(C)n2)c1	0	-4	-12	0	55*	0
CCOC(=O)c1ccc(N=c2sc(C(=O)OC)cc(=O)n2Cc2ccco2)cc1	0	56*	-10	-10	-4	0
Cc1ccc(-c2cc(C(=O)NCC3CCCO3)no2)cc1 (stereo unspecified)	-2	-6	-1	0	-4	-1
COc1ccc(-n2nnc3c(SCC(=O)N4CCCc5ccccc54)ncnc32)cc1	15	-4	-11	-4	60*	1
CN(C)c1ccc(N=Nc2ccc(S(N)(=O)=O)cc2)cc1	-1	-5	-7	1	44*	1
Cc1ccc2nsnc2c1NC(=O)Cc1ccc(Cl)cc1	1	0	16	10	1	0
COC(=O)c1ccc(OCC(O)CN2CCc3cc(OC)c(OC)cc3C2c2ccccc2)cc1 (stereo unspecified)	0	1	-13	-10	76*	1
O=C1CCC/C(=N/NC(=O)c2cc(NS(=O)(=O)c3cccs3)cc(NS(=O)(=O)c3cccs3)c2)C1	-2	1	-10	1	4	0
CCc1cc(C(=O)N(C)CC(=O)Nc2c(Cl)cccc2Cl)sc1C	-1	-2	-2	-17	-4	-1
COc1cc2c(cc1OC)C(c1ccccc1)N(C(=O)c1ccccc1F)CC2 (stereo unspecified)	-1	37*	-13	0	-3	-2
CC(NC(=O)c1ccccc1NC(=O)c1ccccc1)C(=O)N1CCOCC1 (stereo unspecified)	-2	0	-9	-3	-1	2
COc1ccc(C2NCCc3c2[nH]c2ccccc32)cc1COc1ccc(F)cc1 (stereo unspecified)	-3	-4	39*	·	11	-2
O=C(N/N=C/c1cccnc1)c1cc(-c2ccccc2OCc2ccccc2)n[nH]1	-10	41*	-11	-3	·	0
COc1ccc(C(C#N)N2N=C(C)CC2c2ccccc2)cc1OC (stereo unspecified)	0	2	1	54*	0	2
Cc1cccc(OCC(=O)Nc2nnc(S(=O)(=O)N3CCCCCC3)s2)c1	-1	1	-16	4	·	-1
Cc1ccc(N2C(=O)C3C(C2=O)C(C(=O)c2ccc(Cl)cc2)N2CCCC32)cc1 (stereo unspecified)	0	1	-10	1	42*	1
Cc1cc(C)cc(NC(=O)N2CCCC2C(=O)NCc2ccco2)c1 (stereo unspecified)	0	0	-10	-1	76*	-2
SMILES	CAL PDZ FP-1	N-glyco inh	PvdQ acylase	Vif inh	CAL PDZ FP-2	CDK5 p35 inh
CCCCCN=C(N)N/N=C/c1c[nH]c2ccc(OC)cc12	3	-20	-10	81*	0	2
Cc1ccc(-c2nc3ncccc3o2)cc1NC(=O)c1ccc2c(c1)OCO2	1	0	-9	51*	·	2
CC(C)c1ccc(NC(=O)c2cc(Br)ccc2Br)cc1	0	-4	12	-17	37*	0
O=C(CCc1c[nH]c2ccccc12)Nc1ccc(S(=O)(=O)Nc2ncccn2)cc1	0	0	-13	0	33*	-1
O=C(O)CSc1ncnc2nc[nH]c12	-1	2	-9	6	0	0
CCCCn1c(O)c(N=Nc2ccccc2O)c2ccccc21	0	2	-2	145*	37*	-2
Cc1ccc(-n2ncc(Br)c(Br)c2=O)cc1	-4	7	-12	9	-2	3
Cc1noc(C)c1COC(=O)CCc1nc2ccccc2c(=O)[nH]1	·	0	-16	22	45*	-3
CC1(C)COC(c2cc3c(cc2Br)OCO3)OC1	0	-2	-24	2	0	-2
COc1cc(NC(=O)c2ccc3c(SCC(=O)O)c4c(nc3c2)CCC4)cc(OC)c1OC	-4	1	12	6	-4	0
CCOC(=O)/C(C#N)=C/c1ccc(OCC(=O)Nc2ccc(OC)cc2)c(OC)c1	-1	-2	-14	1	75*	-1
CCOc1ccc(-c2nnc(SCC(=O)Nc3ccc4c(c3)c3ccccc3n4CC)n2N)cc1	0	73*	10	37	-1	-1
O=S(=O)(Nc1cc(Sc2ncn[nH]2)c(O)c2ccccc12)c1ccccc1	8	14	9	-2	4	6
COc1ccc(C(C)(O)c2nc(-c3cccc(C(C)C)c3)cs2)cc1 (stereo unspecified)	·	0	·	-6	·	·
COc1cccc(-c2cccc(NC(=O)C3CCN(CCCn4cccn4)CC3)c2)c1	·	0	·	·	·	·
O=C(C=Cc1ccco1)c1cc(Cl)ccc1O	1	10	45*	-1	-2	0
O=C(CCNC(=O)c1ccccc1Cl)Nc1ccc2c(c1)OCCO2	·	0	·	-2	·	·
CC1(C(=O)NS(=O)(=O)c2cccs2)CCN1C(=O)c1ccccc1CCc1ccccc1 (stereo unspecified)	·	0	·	4	·	·
CC(C)Nc1cc(C(C)(C)C)nc2c(-c3ccccc3)cnn12	-1	-8	-18	14	133*	0
CC(C)(C)C(=O)N1CCN(c2ccc3c(c2)C2CC3CCN2C(=O)OCc2ccccc2)CC1 (stereo unspecified)	·	0	·	9	·	·
CCOC(=O)C1CCCN(C(=O)c2[nH]c(C(F)(F)F)nc2-c2ccccc2)C1 (stereo unspecified)	·	4	·	·	·	·
Nc1ccccc1-n1cccc1	0	0	-18	-6	31*	-1
CCOC(=O)C1=C(C)NC(=O)NC1	1	2	-8	74*	·	-1
COc1cc(/C=N/NC(=S)NCC2CCCO2)cc(OC)c1OC (stereo unspecified)	1	1	-16	0	36*	1
COc1ccccc1-c1nnc(C2CCN(S(=O)(=O)c3ccccc3[N+](=O)[O-])CC2)o1	-1	-2	-13	-2	·	2

Bioassay records as filed in PubChem BioAssay.
